Assay results as given in ChEMBL document CHEMBL1153769, “Novel modified steroid derivatives of androstanolone as chemotherapeutic anti-cancer agents” (Eur J Med Chem, 2009).

Key:
Mus musculus [1] = organism: Mus musculus; assay: Toxicity in mouse EAC cells transplanted Swiss albino mouse assessed as induction of dizziness; type: organism-based; settings: ehrlich
Mus musculus [2] = assay: Toxicity in mouse EAC cells transplanted Swiss albino mouse assessed as change in total WBC content at 25 mg/kg. ip dissolved in DMSO for 14 days measured after final dose by 18 hrs fasting; type: organism-based, Ehrlich; set-up: dose 25 mg/kg, route intraperitoneal; settings: in vivo
Procedure, shortened: (§1)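 Mice (n = 5/group) given 2×10⁶ EAC cells in 0.2 ml i.p. Treatment was 25 mg/kg b.wt. i.p. in DMSO, every other day for 14 days. Animals were fasted 18 h after the last dose, then sacrificed. Tumour volume, haemoglobin, haematocrit, total WBC and body weight recorded. Normal and untreated EAC groups served as controls. Mean ± SE.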

HepG2 [3] = assay: Antitumor activity against human HepG2 cells incubated with drug dissolved in olive oil after 48 hrs by MTT assay; type: functional, cell-based; settings: HepG2, 48 h
Procedure, shortened: (§2)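 HepG2 cells (trypan blue viability >97%) grown in RPMI-1640 with L-glutamine and 10% fetal calf serum, seeded at 3×10³ cells/well. Compounds in olive oil or DMSO were tested at 10, 50 and 100 for 24, 48 and 72 h. MTT (0.5 mg/ml) added, formazan dissolved in DMSO, OD read at 570 nm (ref 690 nm). Reported as % growth inhibition vs control; run in triplicate.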

Mus musculus [4] = organism: Mus musculus; assay: Toxicity in mouse EAC cells transplanted Swiss albino mouse assessed as induction of hypothermia; type: organism-based; settings: ehrlich
Mus musculus [5] = organism: Mus musculus; assay: Toxicity in mouse EAC cells transplanted Swiss albino mouse assessed as induction of errection of hair; type: organism-based; settings: ehrlich
HepG2 [6] = assay: Antitumor activity against human HepG2 cells incubated with drug dissolved in olive oil after 72 hrs by MTT assay; type: functional, cell-based; settings: HepG2, 72 h; procedure, shortened: as §2
[7] = Antitumor activity in mouse EAC cells transplanted in Swiss albino mouse assessed as decrease in tumor volume at 25 mg/kg. ip dissolved in DMSO for 14 days measured after final dose by 18 hrs fasting; type: functional, Ehrlich; set-up: unit not given here; settings: route intraperitoneal; procedure, shortened: as §1
Mus musculus [8] = organism: Mus musculus; assay: Toxicity in mouse EAC cells transplanted Swiss albino mouse assessed as loss of appetite; type: organism-based; settings: ehrlich
Mus musculus [9] = assay: Toxicity in mouse EAC cells transplanted Swiss albino mouse assessed as decrease in body weight at 25 mg/kg. ip dissolved in DMSO for 14 days measured after final dose by 18 hrs fasting; type: organism-based, Ehrlich; set-up: dose 25 mg/kg, route intraperitoneal; scale not given: the % may be the effect or the level left; settings: in vivo; procedure, shortened: as §1
Mus musculus [10] = assay: Toxicity in mouse EAC cells transplanted Swiss albino mouse assessed as change in hematocrit content at 25 mg/kg. ip dissolved in DMSO for 14 days measured after final dose by 18 hrs fasting; type: organism-based, Ehrlich; set-up: dose 25 mg/kg, route intraperitoneal; settings: in vivo; procedure, shortened: as §1
HepG2 [11] = assay: Antitumor activity against human HepG2 cells incubated with drug dissolved in DMSO after 72 hrs by MTT assay; type: functional, cell-based; settings: HepG2, 72 h; procedure, shortened: as §2
HepG2 [12] = assay: Antitumor activity against human HepG2 cells incubated with drug dissolved in DMSO after 48 hrs by MTT assay; type: functional, cell-based; settings: HepG2, 48 h; procedure, shortened: as §2
Mus musculus [13] = assay: Toxicity in mouse EAC cells transplanted Swiss albino mouse assessed as change in hemoglobin content at 25 mg/kg. ip dissolved in DMSO for 14 days measured after final dose by 18 hrs fasting; type: organism-based, Ehrlich; set-up: dose 25 mg/kg, route intraperitoneal; settings: in vivo; procedure, shortened: as §1
Mus musculus [14] = assay: Toxicity in mouse EAC cells transplanted Swiss albino mouse assessed as decrease in body weight at 20 mg/kg. ip dissolved in DMSO for 14 days measured after final dose by 18 hrs fasting; type: functional, Ehrlich; set-up: scale not given: the % may be the effect or the level left; settings: route intraperitoneal
Procedure, shortened: (§3)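 Reference-drug group (n = 5): mice given 2×10⁶ EAC cells in 0.2 ml i.p., then 20 mg/kg b.wt. for 14 days. Fasted 18 h after the last dose, then sacrificed. Tumour volume, haemoglobin, haematocrit, total WBC and body weight measured against normal and untreated EAC groups. Mean ± SE.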

Mus musculus [15] = assay: Toxicity in mouse EAC cells transplanted Swiss albino mouse assessed as change in total WBC content at 20 mg/kg. ip dissolved in DMSO for 14 days measured after final dose by 18 hrs fasting; type: organism-based, Ehrlich; set-up: dose 20 mg/kg, route intraperitoneal; settings: in vivo; procedure, shortened: as §3
Mus musculus [16] = assay: Toxicity in mouse EAC cells transplanted Swiss albino mouse assessed as change in hematocrit content at 20 mg/kg. ip dissolved in DMSO for 14 days measured after final dose by 18 hrs fasting; type: organism-based, Ehrlich; set-up: dose 20 mg/kg, route intraperitoneal; settings: in vivo; procedure, shortened: as §3
[17] = Antitumor activity in mouse EAC cell transplanted in Swiss albino mouse assessed as decrease in tumor volume at 20 mg/kg. ip dissolved in DMSO for 14 days measured after final dose by 18 hrs fasting; type: functional, Ehrlich; settings: route intraperitoneal; procedure, shortened: as §3

SMILES	Activity (Mus musculus [1])	Activity (Mus musculus [2])	IC50 (HepG2 [3]) [µM]	Activity (Mus musculus [4])	Activity (Mus musculus [5])	IC50 (HepG2 [6]) [µM]	Activity [7]	Activity (Mus musculus [8])	Activity (Mus musculus [9]) [%]	Activity (Mus musculus [10]) [%]	IC50 (HepG2 [11]) [µM]	IC50 (HepG2 [12]) [µM]	Activity (Mus musculus [13]) [%]	Activity (Mus musculus [14]) [%]	Activity (Mus musculus [15])	Activity (Mus musculus [16]) [%]	Activity [17] [mL⁻¹]
CC(=O)O[C@H]1CC[C@H]2[C@@H]3CC[C@H]4Cc5c(C#N)c(N)n(-c6ccccc6)c(=S)c5C[C@]4(C)[C@H]3CC[C@]12C	Non-toxic	5.75 /10'3mm'-3	48	Non-toxic	Non-toxic	40	0	Non-toxic	18	33.8	> 100	> 100	12.6	–	–	–	–
COc1ccc(C2Oc3nc(N)c(C#N)c(N)c3C3=C2C[C@@]2(C)[C@@H](CC[C@@H]4[C@@H]2CC[C@]2(C)[C@@H](OC(C)=O)CC[C@@H]42)C3)cc1 (some centres undefined)	Non-toxic	7.35 /10'3mm'-3	48	Non-toxic	Non-toxic	41	0	Non-toxic	21.5	38.3	> 100	95	12.65	–	–	–	–
CC(=O)O[C@H]1CC[C@H]2[C@@H]3CC[C@H]4CNC(=O)CC[C@]4(C)[C@H]3CC[C@]12C	Non-toxic	6.46 /10'3mm'-3	47	Non-toxic	Non-toxic	35	0	Non-toxic	20.33	38.56	40	42	12.96	–	–	–	–
CC(=O)O[C@H]1CC[C@H]2[C@@H]3CC[C@H]4CC5=C(C[C@]4(C)[C@H]3CC[C@]12C)C(c1ccccc1)OC(N)=C5C#N (some centres undefined)	Non-toxic	5.9 /10'3mm'-3	46	Non-toxic	Non-toxic	30	0	Non-toxic	18.66	36.6	73	81	12.5	–	–	–	–
CC(=O)O[C@H]1CC[C@H]2[C@@H]3CC[C@H]4C/C(=N/n5c(-c6ccccc6)csc5=S)CC[C@]4(C)[C@H]3CC[C@]12C	Non-toxic	5.66 /10'3mm'-3	47	Non-toxic	Non-toxic	37	0	Non-toxic	20	42.7	90	85	10.7	–	–	–	–
O=c1[nH]cc(F)c(=O)[nH]1 [FLUOROURACIL]	–	–	–	–	–	–	–	–	–	–	–	–	–	23	6.4 /10'3mm'-3	10.73	0
